In PMC5984530 (Proceedings of the National Academy of Sciences of the …, 2018):
Positions count from the first letter of the chain named. Each block holds one compound with its values, some of them ahead of it.

What was measured:
HlCHIL1 protein = target: T1, HlCHIL1 protein (Humulus lupulus, UniProt A0A2U7XUH7); assay: Differential scanning fluorimetry; assay type: binding; settings: for binding to CHIL1 protein (in words): wild-type HlCHIL1, differential scanning fluorimetry; for ΔTmmax: wild-type HlCHIL1, thermal shift dose-response
T1 sequence (A0A2U7XUH7 1-214): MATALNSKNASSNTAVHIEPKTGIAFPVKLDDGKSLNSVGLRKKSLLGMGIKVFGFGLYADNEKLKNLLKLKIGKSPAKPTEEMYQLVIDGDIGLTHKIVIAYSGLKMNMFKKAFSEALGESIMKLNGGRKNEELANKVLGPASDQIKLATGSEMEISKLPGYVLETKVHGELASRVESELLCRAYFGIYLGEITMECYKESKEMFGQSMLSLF
Summary of the method: (§1)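 Purified HlCHIL protein (wild-type or point mutant), 5 μM, was mixed with Protein Thermal Shift buffer and dye. Test ligand was serially diluted from 250 μM to 0.12 μM (12 points). Melting was followed on a real-time PCR instrument. Kd and ΔTmmax were fitted from the dose–response of thermal shift against ligand concentration.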

CHIL2 = target: T2, CHIL2 (Humulus lupulus, UniProt A0A2U7XUE3); assay: Protein-metabolite interaction assay; assay type: binding; settings: same incubation conditions, 8 h at 4 °C
T2 sequence (A0A2U7XUE3 1-209): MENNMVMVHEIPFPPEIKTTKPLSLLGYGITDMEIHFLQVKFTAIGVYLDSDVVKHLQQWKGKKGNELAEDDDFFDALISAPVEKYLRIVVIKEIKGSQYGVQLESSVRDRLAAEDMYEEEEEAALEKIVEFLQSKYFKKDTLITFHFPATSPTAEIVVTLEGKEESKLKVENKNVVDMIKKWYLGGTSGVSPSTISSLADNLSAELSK

His-tagged CHIL1 = target: T3, His-tagged CHIL1 (Humulus lupulus, UniProt A0A2U7XUH7); assay: Protein-metabolite interaction assay; assay type: binding
T3 sequence (A0A2U7XUH7 1-214): T1 sequence (A0A2U7XUH7 1-214)
Summary of the method: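 His-tagged CHIL1 was expressed in E. coli BL21 and purified by Ni-NTA. Protein (30 μg) was incubated for 8 h at 4 °C with yeast extract (about 200 μM N/NC, 5 μM DMX) in 50 mM Tris·HCl pH 7.5 with 20% methanol. Protein was captured on MagneHis Ni beads. Bead-bound and supernatant compounds were extracted with ethyl acetate and measured by LC-QQQ-MS/MS (MRM 341.0→165.0). Beads alone were the control; n = 3.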

CHIL1^V139F/A143F = target: T4, CHIL1^V139F/A143F (Humulus lupulus, UniProt A0A2U7XUH7, A143F/V139F); assay type: binding; settings: thermal shift dose-response
T4 sequence (A0A2U7XUH7 1-214 V139F/A143F): T1 sequence (A0A2U7XUH7 1-214) with V139F, A143F

CHIL1^A143F = target: T5, CHIL1^A143F (Humulus lupulus, UniProt A0A2U7XUH7, A143F); assay: Differential scanning fluorimetry binding assay with CHIL1 A143F mutant; settings: thermal shift dose-response
T5 sequence (A0A2U7XUH7 1-214 A143F): T1 sequence (A0A2U7XUH7 1-214) with A143F
Summary of the method: as §1

CHIL1^V139F = target: T6, CHIL1^V139F (Humulus lupulus, UniProt A0A2U7XUH7, V139F); assay: Differential scanning fluorimetry binding assay with CHIL1 V139F mutant
T6 sequence (A0A2U7XUH7 1-214 V139F): T1 sequence (A0A2U7XUH7 1-214) with V139F
Summary of the method: as §1

CHS_H1 = target: T7, CHS_H1 (Humulus lupulus, UniProt Q9FEY5); assay: In vitro chalcone synthase assay, kinetic parameters, CHS_H1 alone; assay type: biochemical; settings: 2 μg CHS_H1; other substrate fixed: 150 μM malonyl-CoA or 40 μM p-coumaroyl-CoA
T7 sequence (Q9FEY5 1-389): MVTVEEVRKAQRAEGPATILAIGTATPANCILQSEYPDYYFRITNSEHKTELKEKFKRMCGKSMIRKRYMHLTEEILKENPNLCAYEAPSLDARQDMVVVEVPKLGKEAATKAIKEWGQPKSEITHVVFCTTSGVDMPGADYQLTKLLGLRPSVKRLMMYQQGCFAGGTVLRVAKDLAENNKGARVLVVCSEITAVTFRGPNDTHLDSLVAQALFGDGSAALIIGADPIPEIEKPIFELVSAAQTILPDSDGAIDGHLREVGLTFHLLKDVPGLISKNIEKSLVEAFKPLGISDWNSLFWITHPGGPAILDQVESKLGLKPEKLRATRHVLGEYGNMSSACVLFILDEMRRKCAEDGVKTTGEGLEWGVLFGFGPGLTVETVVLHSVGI
Summary of the method: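 Purified recombinant CHS_H1 (2 μg) was run in standard reactions: 50 mM Tris·HCl pH 7, 0.1 mg/mL BSA, 30 °C, 60 min. One substrate was fixed (40 μM p-coumaroyl-CoA or 150 μM malonyl-CoA) while the other was varied. Products were extracted and quantified. Apparent Km came from Hanes plots; n = 3, means ± SD.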

Structure (SMILES): CC(C)=CCc1c(O)cc2c(c1O)C(=O)C[C@@H](c1ccc(O)cc1)O2 [6PN, 6-prenylnaringenin]
- binding to CHIL1 protein (in words) (HlCHIL1 protein): no such binding could be detected

Structure (SMILES): CC(C)=CCc1c(O)cc(O)c(C(=O)/C=C/c2ccc(O)cc2)c1O [DMX, demethylxanthohumol]
- enrichment of DMX levels by CHIL1 protein (bound vs solution) (His-tagged CHIL1; incubation 8 h at 4 °C with yeast extract (DMX/6PN/8PN)): 14.2 fold
- ratio of (DMX)/(total DMX) in CHIL1-bound chemical mixture (His-tagged CHIL1; incubation 8 h at 4 °C, n = 3): 19.7%
- ratio of (DMX)/(total DMX) in solution (His-tagged CHIL1; supernatant, incubation 8 h at 4 °C): 1.39%
- ΔTmmax (CHIL1^V139F/A143F): 5.26 °C
- ΔTmmax (CHIL1^A143F): 10.87 °C
- Kd (HlCHIL1 protein): 25.1 µM
- ΔTmmax (HlCHIL1 protein): 10.23 °C
- CHIL2-associated compound (in words) (CHIL2): no CHIL2-associated DMX or 8PN were detected
- Kd (CHIL1^V139F): 10 µM
- ΔTmmax (CHIL1^V139F; CHIL1^V139F, thermal shift dose-response): 10.15 °C

Structure (SMILES): CCCCCCCCCCCC(=O)O [lauric acid]
- ΔTmmax (HlCHIL1 protein): 5.0 °C

Structure (SMILES): CCCCCCCCCCCCCC(=O)O [myristic acid]
- Kd (HlCHIL1 protein): 3.45 µM
- ΔTmmax (HlCHIL1 protein): 3.55 °C

More lines, main results first:

- binding to CHIL1 protein (in words) (HlCHIL1 protein): no such binding could be detected
Structure (SMILES): CC(C)=CCc1c(O)cc(O)c2c1O[C@H](c1ccc(O)cc1)CC2=O [8PN, 8-prenylnaringenin]
- CHIL2-associated compound (in words) (CHIL2): no CHIL2-associated DMX or 8PN were detected

- Kcat (CHS_H1): 0.24 ± 0.03 s^−1 × 10^−3
- Km (CHS_H1): 10.1 ± 2.99 µM
Structure (SMILES): CC(C)(COP(=O)(O)OP(=O)(O)OC[C@H]1O[C@@H](n2cnc3c(N)ncnc32)[C@H](O)[C@@H]1OP(=O)(O)O)[C@@H](O)C(=O)NCCC(=O)NCCSC(=O)CC(=O)O [Malonyl-CoA]

- binding to CHIL1 protein (in words) (HlCHIL1 protein): no such binding could be detected
Structure (SMILES): O=C1C[C@@H](c2ccc(O)cc2)Oc2cc(O)cc(O)c21 [N, naringenin]

- binding to CHIL1 protein (in words) (HlCHIL1 protein): no such binding could be detected
Structure (SMILES): COc1cc(O)c(CC=C(C)C)c(O)c1C(=O)/C=C/c1ccc(O)cc1 [XN, 3′-prenyl-6′-O-methylchalconaringenin]

- Kcat (CHS_H1): 0.21 ± 0.02 s^−1 × 10^−3
- Km (CHS_H1): 4.82 ± 0.99 µM
Structure (SMILES): CC(C)(COP(=O)(O)OP(=O)(O)OC[C@H]1O[C@@H](n2cnc3c(N)ncnc32)[C@H](O)[C@@H]1OP(=O)(O)O)[C@@H](O)C(=O)NCCC(=O)NCCSC(=O)/C=C/c1ccc(O)cc1 [p-Coumaroyl-CoA]
